Results published in ChEMBL document CHEMBL1122709, “Synthesis and biological activity of a new class of cytotoxic agents: N-(3-oxoprop-1-enyl)-substituted pyrimidines and purines” (J Med Chem, 1984).

Key:
[1] = system: HeLa; assay: Inhibition of HeLa cells growth (cytotoxicity); assay type: functional; details: Homo sapiens, read-out: ID50 (the source's name)
Procedure, shortened: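 HeLa cells in complete medium, grown to 1.7 × 10^5/mL (100 mL culture). Incubated 16 h with varying concentrations of inhibitor, then growth inhibition assessed.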

[2] = system: HeLa; assay: Inhibition of macromolecular synthesis in HeLa cells assayed by the incorporation of radioactive leucine into protein; assay type: functional, cell-based; details: Homo sapiens
Procedure, shortened: (§1)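 HeLa S3 suspension culture in MEM with 5% fetal calf serum and 2 mM L-glutamine. Cells incubated with 0.5 μCi of labeled precursor: [methyl-3H]thymidine for DNA, [5,6-3H]uridine (40 Ci/mmol) for RNA, L-[4,5-3H]leucine (56 Ci/mmol) for protein. Synthesis rate taken as precursor uptake into cold TCA-insoluble material.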

[3] = system: HeLa; assay: Inhibition of macromolecular synthesis in HeLa cells assayed by the incorporation of radioactive thymidine into DNA; assay type: functional, cell-based; details: Homo sapiens; procedure, shortened: as §1
[4] = system: HeLa; assay: Inhibition of macromolecular synthesis in HeLa cells assayed by the incorporation of radioactive uridine into RNA; assay type: functional, cell-based; details: Homo sapiens; procedure, shortened: as §1
[5] = Compound was evaluated for its half-life when nucleophile was added in solution buffered at pH 7.2 in the presence of aminoethanol; assay type: ADME; details: buffered solution with added nucleophile (aminoethanol)
Procedure, shortened: (§2)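 Half-life of each compound measured in aqueous solution buffered at pH 7.2 with a nucleophile, glutathione or aminoethanol, added. Reaction followed kinetically as disappearance of the propenal.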

[6] = Compound was evaluated for its half-life when nucleophile was added in solution buffered at pH 7.2 in the presence of glutathione; assay type: ADME; details: buffered solution with added nucleophile (glutathione); procedure, shortened: as §2

| SMILES | IC50 [2] | IC50 [3] | IC50 [4] | half-life [5] | half-life [6] | IC50 [1] |
| --- | --- | --- | --- | --- | --- | --- |
| Nc1nc(O)c2ncn(/C=C/C=O)c2n1 | > 100 µM | > 100 µM | 50 µM |  |  | 24 µM |
| CC(=O)/C=C/n1cc(C)c(=O)[nH]c1=O | > 100 µM | > 100 µM | > 100 µM |  |  |  |
| Nc1ncnc2c1ncn2/C=C/C=O | > 100 µM | 30 µM | > 100 µM | 15 h | 2.1 min | 2 µM |
| Cc1cn([C@@H]2O[C@H](CO)[C@@H](O)[C@@H]2O)c(=O)n(/C=C/C=O)c1=O | > 100 µM | 40 µM | 100 µM |  |  | 40 µM |
| Cc1cn([C@@H]2O[C@H](CO)[C@@H](O)[C@H]2O)c(=O)n(/C=C/C=O)c1=O | > 100 µM | > 100 µM | 100 µM |  |  |  |
| N#C/C=C/n1c(=O)ccn([C@H]2C[C@H](O)[C@@H](CO)O2)c1=O | > 100 µM | 100 µM | 100 µM |  |  |  |
| CC(=O)/C=C/n1c(=O)ccn([C@H]2C[C@H](O)[C@@H](CO)O2)c1=O | > 100 µM | 1.5 µM | 6 µM |  |  | 6 µM |
| Cc1cn([C@H]2C[C@H](O)[C@@H](CO)O2)c(=O)n(/C=C/CO)c1=O | > 100 µM | 5 µM | 5 µM |  |  | 60 µM |
| Cc1cn(/C=C/C=N/O)c(=O)[nH]c1=O | > 100 µM | > 100 µM | > 100 µM |  |  |  |
| O=C/C=C/n1cc(CO)c(=O)[nH]c1=O | > 100 µM | > 100 µM | > 100 µM |  |  |  |
| O=C/C=C/n1c(=O)ccn(C2O[C@H](CO)[C@@H](O)[C@H]2O)c1=O (stereo partly drawn) | > 100 µM | 10 µM | 3 µM |  |  | 9 µM |

Now from value to compound, other results behind:

| IC50 [2] | IC50 [3] | IC50 [4] | half-life [5] | half-life [6] | SMILES | IC50 [1] |
| --- | --- | --- | --- | --- | --- | --- |
| 30 µM | 30 µM | 30 µM |  |  | O=C/C=C/n1ccc(=O)[nH]c1=O | 4 µM |
| > 100 µM | > 100 µM | > 100 µM |  |  | Nc1ccn(/C=C/C=O)c(=O)n1 | 15 µM |
| > 100 µM | > 100 µM | > 100 µM |  |  | Cc1cn(/C=C/C#N)c(=O)[nH]c1=O |  |
| 15 µM | 10 µM | 15 µM |  |  | Cc1cn(C)c(=O)n(/C=C/C=O)c1=O | 3 µM |
| > 100 µM | > 100 µM | > 100 µM |  |  | Cc1cn(/C=C/CO)c(=O)[nH]c1=O |  |
| 100 µM | 60 µM | 100 µM |  |  | CCOC(=O)/C=C/n1cnc2c(N)ncnc21 |  |
| 80 µM | 60 µM | > 100 µM |  |  | O=C/C=C/n1cc(C(F)(F)F)c(=O)[nH]c1=O |  |
| 25 µM | 23 µM | 100 µM | 18 h | 3.5 min | Cc1cn(/C=C/C=O)c(=O)[nH]c1=O | 1 µM |
| 20 µM | 20 µM | 20 µM |  |  | Cc1cn(COCCO)c(=O)n(/C=C/C=O)c1=O | 6 µM |
| 15 µM | 0.8 µM | 15 µM |  |  | O=C/C=C/n1c(=O)ccn([C@H]2C[C@H](O)[C@@H](CO)O2)c1=O | 1 µM |
| 15 µM | 0.5 µM | 20 µM | 25 h | 8 min | Cc1cn([C@H]2C[C@H](O)[C@@H](CO)O2)c(=O)n(/C=C/C=O)c1=O | 1 µM |
| 15 µM | 0.3 µM | 80 µM |  |  | O=C/C=C/n1c(=O)c(I)cn([C@H]2C[C@H](O)[C@@H](CO)O2)c1=O | 20 µM |
| 40 µM | 60 µM | 90 µM |  |  | O=C/C=C/n1cc(F)c(=O)[nH]c1=O | 3 µM |
